What follows are compounds tested on Tobacco mosaic virus (assay: Antiviral activity against Tobacco mosaic virus (TMV) inoculated on whole Nicotiana tabacum leaves followed by smearing with 500 ug/mL compound solution on left side of leaves assessed as viral infection curative effect measured 3 to 4 days post viral infection).
Type: functional
Summary of the method: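 Whole same-age N. tabacum leaves are brush-inoculated with purified TMV (6 × 10^-3 mg/mL), washed with water and dried. The compound solution is then applied to the left half and solvent to the right half as control. Local lesions are counted 3-4 days after inoculation. Inhibition % is calculated from average lesion counts, control versus treated. Three repetitions.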

Row | SMILES | Activity [%]
1 | CS/C(NC(c1ccccc1)P(=O)(OC(C)C)OC(C)C)=C(\C#N)C(N)=O (centres undefined) | 28.8
2 | CCCOP(=O)(OCCC)C(N/C(SC)=C(/C#N)C(=O)OC)c1ccccc1 (centres undefined) | 37.7
3 | CCOC(=O)/C(C#N)=C(\NC(c1ccccc1)P(=O)(OC(C)C)OC(C)C)SC (centres undefined) | 42.8
4 | CCOP(=O)(OCC)C(N/C(SC)=C(/C#N)C(N)=O)c1ccccc1 (centres undefined) | 54.4
5 | CS/C(NC(c1ccccc1)P(=O)(OC(C)C)OC(C)C)=C(\C#N)C(=O)NCc1ccccc1 (centres undefined) | 52.9
6 | COC(=O)/C(C#N)=C(\NC(c1ccccc1)P(=O)(OC(C)C)OC(C)C)SC (centres undefined) | 43.3
7 | CCCOP(=O)(OCCC)C(N/C(SC)=C(/C#N)C(N)=O)c1ccccc1 (centres undefined) | 53.9
8 | CCOCCOC(=O)/C(C#N)=C(\NC(c1ccccc1)P(=O)(OCC)OCC)SC (centres undefined) | 55.2
9 | CCCCOP(=O)(OCCCC)C(N/C(SC)=C(/C#N)C(=O)NCc1ccccc1)c1ccccc1 (centres undefined) | 28.4
10 | CCOP(=O)(OCC)C(N/C(SC)=C(/C#N)C(=O)NCc1ccccc1)c1ccccc1 (centres undefined) | 55
11 | CCCOP(=O)(OCCC)C(N/C(SC)=C(/C#N)C(=O)NCc1ccccc1)c1ccccc1 (centres undefined) | 53.8
12 | CCCOP(=O)(OCCC)C(N/C(SC)=C(/C#N)C(=O)OCCOCC)c1ccccc1 (centres undefined) | 43.2
13 | CCOCCOC(=O)/C(C#N)=C(\NC(c1ccccc1)P(=O)(OC(C)C)OC(C)C)SC (centres undefined) | 35.1

What follows are compounds tested on Tobacco mosaic virus (assay: Antiviral activity against Tobacco mosaic virus (TMV) pre-treated with 500 ug/mL compound for 30 min followed by inoculation on left side of Nicotiana tabacum leaves assessed as virus inactivation effect measured 3 to 4 days post viral infection).
Type: functional
Summary of the method: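 Purified TMV is mixed with an equal volume of compound solution for 30 min. The mixture is rub-inoculated on the left half of N. tabacum leaves, and a solvent–virus mixture on the right half serves as control. Local lesions are recorded 3-4 days after inoculation. Inhibition % = (control − treated average lesions)/control × 100. Three repetitions. EC50 is derived from tests at several concentrations.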

Row | SMILES | Activity [%]
14 | CS/C(NC(c1ccccc1)P(=O)(OC(C)C)OC(C)C)=C(\C#N)C(N)=O (centres undefined) | 5.7
15 | CCCOP(=O)(OCCC)C(N/C(SC)=C(/C#N)C(=O)OC)c1ccccc1 (centres undefined) | 47.1
16 | CCOC(=O)/C(C#N)=C(\NC(c1ccccc1)P(=O)(OC(C)C)OC(C)C)SC (centres undefined) | 37.8
17 | CCOP(=O)(OCC)C(N/C(SC)=C(/C#N)C(N)=O)c1ccccc1 (centres undefined) | 60.8
18 | CS/C(NC(c1ccccc1)P(=O)(OC(C)C)OC(C)C)=C(\C#N)C(=O)NCc1ccccc1 (centres undefined) | 51.5
19 | COC(=O)/C(C#N)=C(\NC(c1ccccc1)P(=O)(OC(C)C)OC(C)C)SC (centres undefined) | 45.7
20 | CCCOP(=O)(OCCC)C(N/C(SC)=C(/C#N)C(N)=O)c1ccccc1 (centres undefined) | 63
21 | CCOCCOC(=O)/C(C#N)=C(\NC(c1ccccc1)P(=O)(OCC)OCC)SC (centres undefined) | 46.8
22 | CCCCOP(=O)(OCCCC)C(N/C(SC)=C(/C#N)C(=O)NCc1ccccc1)c1ccccc1 (centres undefined) | 11
23 | CCOP(=O)(OCC)C(N/C(SC)=C(/C#N)C(=O)NCc1ccccc1)c1ccccc1 (centres undefined) | 51.9
24 | CCCOP(=O)(OCCC)C(N/C(SC)=C(/C#N)C(=O)NCc1ccccc1)c1ccccc1 (centres undefined) | 50
25 | CCCOP(=O)(OCCC)C(N/C(SC)=C(/C#N)C(=O)OCCOCC)c1ccccc1 (centres undefined) | 51.5
26 | CCOCCOC(=O)/C(C#N)=C(\NC(c1ccccc1)P(=O)(OC(C)C)OC(C)C)SC (centres undefined) | 55.9

Each compound was assayed on Tobacco mosaic virus (assay: Antiviral activity against Tobacco mosaic virus (TMV) inoculated on 500 ug/mL compound smeared Nicotiana tabacum leaves assessed as protective effect against viral infection measured 3 to 4 days post viral infection).
Type: functional
Summary of the method: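 Half-leaf assay on same-age N. tabacum leaves. The compound solution is applied to the left half and solvent to the right half as control. After 12 h, leaves dusted with silicon carbide are brush-inoculated with purified TMV (6 × 10^-3 mg/mL) and then rinsed with water. Local lesions are counted 3-4 days later. Inhibition % = (control lesions − treated lesions)/control lesions × 100. Three repetitions.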

Row | SMILES | Activity [%]
27 | CS/C(NC(c1ccccc1)P(=O)(OC(C)C)OC(C)C)=C(\C#N)C(N)=O (centres undefined) | 54.4
28 | CCCOP(=O)(OCCC)C(N/C(SC)=C(/C#N)C(=O)OC)c1ccccc1 (centres undefined) | 44.4
29 | CCOC(=O)/C(C#N)=C(\NC(c1ccccc1)P(=O)(OC(C)C)OC(C)C)SC (centres undefined) | 37.6
30 | CCOP(=O)(OCC)C(N/C(SC)=C(/C#N)C(N)=O)c1ccccc1 (centres undefined) | 55.6
31 | CS/C(NC(c1ccccc1)P(=O)(OC(C)C)OC(C)C)=C(\C#N)C(=O)NCc1ccccc1 (centres undefined) | 39
32 | COC(=O)/C(C#N)=C(\NC(c1ccccc1)P(=O)(OC(C)C)OC(C)C)SC (centres undefined) | 40.8
33 | CCCOP(=O)(OCCC)C(N/C(SC)=C(/C#N)C(N)=O)c1ccccc1 (centres undefined) | 45.8
34 | CCOCCOC(=O)/C(C#N)=C(\NC(c1ccccc1)P(=O)(OCC)OCC)SC (centres undefined) | 41.2
35 | CCCCOP(=O)(OCCCC)C(N/C(SC)=C(/C#N)C(=O)NCc1ccccc1)c1ccccc1 (centres undefined) | 45
36 | CCOP(=O)(OCC)C(N/C(SC)=C(/C#N)C(=O)NCc1ccccc1)c1ccccc1 (centres undefined) | 55.1
37 | CCCOP(=O)(OCCC)C(N/C(SC)=C(/C#N)C(=O)NCc1ccccc1)c1ccccc1 (centres undefined) | 42.4
38 | CCCOP(=O)(OCCC)C(N/C(SC)=C(/C#N)C(=O)OCCOCC)c1ccccc1 (centres undefined) | 43.1
39 | CCOCCOC(=O)/C(C#N)=C(\NC(c1ccccc1)P(=O)(OC(C)C)OC(C)C)SC (centres undefined) | 38.4
